What was measured:
[1] = biological target: T1, Adenosine receptor A1 (Homo sapiens) (UniProt P30542); experiment: Allosteric enhancer activity at recombinant human A1 adenosine receptor expressed in CHO cells assessed as change in forskolin-induced cAMP production at 1 uM after 6 mins by radioimmunoassay; format: functional, cell-based
T1 sequence (whole entry): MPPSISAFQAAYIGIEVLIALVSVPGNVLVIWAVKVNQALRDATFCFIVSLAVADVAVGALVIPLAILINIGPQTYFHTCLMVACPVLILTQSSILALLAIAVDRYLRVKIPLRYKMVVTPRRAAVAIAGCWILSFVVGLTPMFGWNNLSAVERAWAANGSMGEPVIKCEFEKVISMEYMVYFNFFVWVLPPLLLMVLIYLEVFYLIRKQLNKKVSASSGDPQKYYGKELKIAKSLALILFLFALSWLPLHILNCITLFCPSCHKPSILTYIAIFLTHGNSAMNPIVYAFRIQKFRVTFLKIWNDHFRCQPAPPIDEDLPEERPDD
Method in brief: (§1)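 hA1CHO cells (about 8000 fmol/mg protein) thawed from low-passage stocks, grown in Ham's F-12 with 10% FBS and G-418, then plated 48 h. Test compound at 0.01, 0.1, 1 or 10 µM with CPA (0.05–0.1 nM) for 6 min at 36 °C. Stopped with HCl (final 50 mM). cAMP in acidified extracts measured by radioimmunoassay. Reference enhancer run in each experiment. Four experiments per concentration.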

[2] = biological target: T2, Adenosine receptor A3 (Homo sapiens) (UniProt P0DMS8); experiment: Displacement of [3H]MRE3008F20 from recombinant human A3 adenosine receptor expressed in CHO cells at 10 uM after 120 mins by scintillation counting; format: cell-based
T2 sequence (whole entry): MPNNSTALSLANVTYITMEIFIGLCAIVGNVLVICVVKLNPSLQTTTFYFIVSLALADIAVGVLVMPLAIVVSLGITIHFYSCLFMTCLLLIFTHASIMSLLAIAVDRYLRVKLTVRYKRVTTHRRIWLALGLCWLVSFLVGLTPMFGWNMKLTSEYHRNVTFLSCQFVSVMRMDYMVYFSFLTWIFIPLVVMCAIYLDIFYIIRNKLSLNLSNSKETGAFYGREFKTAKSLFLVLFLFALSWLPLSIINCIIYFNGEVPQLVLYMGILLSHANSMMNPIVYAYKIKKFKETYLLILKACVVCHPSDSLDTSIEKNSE
Method in brief: (§2)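 Membranes from hA3CHO cells incubated with 2 nM [3H]MRE 3008F20 in 50 mM Tris–HCl, 10 mM MgCl2, 1 mM EDTA, pH 7.4 at 4 °C for 120 min. Compound added from a 100-fold DMSO stock, 1% DMSO final, also in controls. Separated by GF/B filtration and counted by scintillation. Result given as % of control specific binding.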

[3] = biological target: T1, Adenosine receptor A1 (Homo sapiens); experiment: Allosteric enhancer activity at recombinant human A1 adenosine receptor expressed in CHO cells assessed as change in forskolin-induced cAMP production at 0.01 uM after 6 mins by radioimmunoassay; format: functional, cell-based; method in brief: as §1
[4] = biological target: Adenosine receptor A2a (Homo sapiens) (UniProt P29274); experiment: Displacement of [3H]ZM241385 from recombinant human A2A adenosine receptor expressed in CHO cells at 10 uM after 60 mins by scintillation counting; format: cell-based
Method in brief: as §2, with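 “hA2ACHO” for “hA3CHO”, “1” for “2”, “[3H]ZM 241385” for “[3H]MRE 3008F20”, “MgCl2,” for “MgCl2, 1 mM EDTA,”, “60” for “120”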

[5] = biological target: T1, Adenosine receptor A1 (Homo sapiens); experiment: Allosteric enhancer activity at recombinant human A1 adenosine receptor expressed in CHO cells assessed as change in forskolin-induced cAMP production at 10 uM after 6 mins by radioimmunoassay; format: functional, cell-based; method in brief: as §1
[6] = biological target: T1, Adenosine receptor A1 (Homo sapiens); experiment: Allosteric enhancer activity at recombinant human A1 adenosine receptor expressed in CHO cells assessed as change in forskolin-induced cAMP production at 0.1 uM after 6 mins by radioimmunoassay; format: functional, cell-based; method in brief: as §1
[7] = biological target: T1, Adenosine receptor A1 (Homo sapiens); experiment: Binding affinity to recombinant human A1 adenosine receptor allosteric site expressed in CHO cells assessed as potentiation of CCPA-induced [3H]DPCPX displacement at 10 uM after 90 mins relative to control; format: cell-based
Method in brief: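 Competition of CCPA (0.01 nM–1 µM) against 1 nM [3H]DPCPX on hA1CHO membranes, run in triplicate, 90 min at 25 °C, in 50 mM Tris–HCl pH 7.4, with or without test compound at 10 µM. Nonspecific binding taken with 1 µM DPCPX. Ki by Cheng–Prusoff. Shift = Ki(CCPA)/Ki(CCPA + 10 µM compound).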

[8] = biological target: T1, Adenosine receptor A1 (Homo sapiens); experiment: Binding affinity to recombinant human A1 adenosine receptor allosteric site expressed in CHO cells assessed as [3H]CCPA Bmax shift at 10 uM after 90 mins relative to control; format: cell-based
Method in brief: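 Saturation binding of [3H]CCPA (0.05–20 nM) to hA1CHO membranes. Membranes pretreated with adenosine deaminase 3 UI/mL for 30 min at 37 °C. Run in triplicate, 90 min at 25 °C, in 50 mM Tris–HCl pH 7.4, with or without test compound at final 10 µM. Nonspecific binding taken with 1 µM R-PIA. Bmax fitted by LIGAND. Shift is the fold of Bmax increase over control.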

[9] = biological target: T1, Adenosine receptor A1 (Homo sapiens); experiment: Displacement of [3H]DPCPX from recombinant human A1 adenosine receptor expressed in CHO cells at 10 uM after 120 mins by scintillation counting; format: cell-based
Method in brief: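 Membranes from hA1CHO cells incubated with 1 nM [3H]DPCPX in 50 mM Tris–HCl pH 7.4 at 25 °C for 120 min. Compound added from a 100-fold DMSO stock, so 1% DMSO final, also present in controls. Bound ligand separated on GF/B filters and counted by scintillation. Result given as % of control specific binding.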

[10] = biological target: T1, Adenosine receptor A1 (Homo sapiens); experiment: Binding affinity to recombinant human A1 adenosine receptor allosteric site expressed in CHO cells assessed as [3H]DPCPX Bmax shift at 10 uM after 90 mins relative to control; format: cell-based
Method in brief: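 Saturation binding of [3H]DPCPX (0.05–20 nM) to hA1CHO membranes, run in triplicate, 90 min at 25 °C, in 50 mM Tris–HCl pH 7.4, with or without test compound at final 10 µM. Nonspecific binding taken with 1 µM DPCPX. KD and Bmax fitted by LIGAND. Shift is the fold of Bmax increase over control.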

Adenosine receptor A2a (Homo sapiens), sequence (P29274 whole entry): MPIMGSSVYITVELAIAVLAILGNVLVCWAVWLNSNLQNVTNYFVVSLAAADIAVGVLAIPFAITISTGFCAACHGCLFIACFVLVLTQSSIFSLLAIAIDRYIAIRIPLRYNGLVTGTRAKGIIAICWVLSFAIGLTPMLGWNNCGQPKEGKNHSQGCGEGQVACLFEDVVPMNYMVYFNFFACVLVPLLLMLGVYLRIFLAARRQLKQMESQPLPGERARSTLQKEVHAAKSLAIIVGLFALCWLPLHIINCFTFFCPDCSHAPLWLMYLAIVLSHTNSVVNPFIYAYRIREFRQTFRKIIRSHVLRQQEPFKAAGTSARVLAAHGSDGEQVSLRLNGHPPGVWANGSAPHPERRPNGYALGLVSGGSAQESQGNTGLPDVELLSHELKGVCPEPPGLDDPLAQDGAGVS

Structure (SMILES) | Activity [1] [%] | inhibition [2] [%] | Activity [3] [%] | inhibition [4] [%] | Activity [5] [%] | Activity [6] [%] | fold change (FC) [7] | fold change (FC) [8] | inhibition [9] [%] | fold change (FC) [10]
Nc1scc(CN2CCN(c3c(F)cc(F)cc3F)CC2)c1C(=O)c1ccc(Cl)cc1 | -56 | 0 | 4.2 | 0 | -78 | -3.9 | 3.6 | 4.5 | 0 | 1
COc1ccc(N2CCN(Cc3csc(N)c3C(=O)c3ccc(Cl)cc3)CC2)cc1 | -15 | 0 | -1.2 | 0 | -52 | 0 | 2.8 | 3.3 | 0 | 0.9
Nc1scc(CN2CCN(c3cccnc3)CC2)c1C(=O)c1ccc(Cl)cc1 | -2.7 | 0 | 3.2 | 0 | -23 | 3.4 | 1.4 | 1.3 | 0 | 0.9
Nc1scc(CN2CCN(C3CCCC3)CC2)c1C(=O)c1ccc(Cl)cc1 | 10 | 3 | 9.1 | 3 | -30 | 2.1 | 1.3 | 1.1 | 0 | 0.9
Nc1scc(CN2CCN(c3cccc4ccccc34)CC2)c1C(=O)c1ccc(Cl)cc1 | 2.9 | 0 | 8.7 | 0 | -21 | 0 | 1.3 | 1.1 | 1 | 0.9
Nc1scc(CN2CCN(c3cccc(C(F)(F)F)c3)CC2)c1C(=O)c1ccc(Cl)cc1 | -72 | 0 | -8.2 | 3 | -80 | -30 | 4.3 | 5.3 | 0 | 1
Nc1scc(CN2CCN(c3ccc([N+](=O)[O-])cc3)CC2)c1C(=O)c1ccc(Cl)cc1 | -8.3 | 2 | -12 | 1 | -17 | -13 | 4.2 | 1.1 | 1 | 0.9
Nc1scc(CN2CCN(c3cc(F)cc(F)c3)CC2)c1C(=O)c1ccc(Cl)cc1 | -66 | 2 | -13 | 0 | -79 | -5 | 4.8 | 6.2 | 0 | 1.1
Cc1sc(N)c(C(=O)c2cccc(C(F)(F)F)c2)c1C | -31 |  | -8 | 0 | -57 | -3.4 | 1.7 | 1.3 | 0 | 1

The remaining lines, values ahead:

Activity [1] [%] | inhibition [2] [%] | Activity [3] [%] | inhibition [4] [%] | Activity [5] [%] | Activity [6] [%] | fold change (FC) [7] | fold change (FC) [8] | inhibition [9] [%] | fold change (FC) [10] | Structure (SMILES)
-66 | 0 | 0 | 0 | -82 | -17 | 4.8 | 6.1 | 1 | 1 | Nc1scc(CN2CCN(c3ccc(F)cc3F)CC2)c1C(=O)c1ccc(Cl)cc1
-9.2 | 0 | 2.1 | 0 | -15 | -1 | 1.4 | 1.1 | 4 | 1 | Nc1scc(CN2CCN(c3ccccc3F)CC2)c1C(=O)c1ccc(Cl)cc1
-57 | 1 | -9.2 | 0 | -81 | -9.4 | 4.3 | 5.3 | 0 | 1 | Nc1scc(CN2CCN(c3ccc(Cl)cc3F)CC2)c1C(=O)c1ccc(Cl)cc1
-78 | 1 | -3.2 | 0 | -87 | -34 | 5.5 | 7.2 | 0 | 1.1 | Nc1scc(CN2CCN(c3ccc(F)c(F)c3)CC2)c1C(=O)c1ccc(Cl)cc1
-60 | 0 | 4.2 | 0 | -78 | -21 | 5.5 | 7 | 0 | 1.1 | Nc1scc(CN2CCN(c3ccc(F)c(Cl)c3)CC2)c1C(=O)c1ccc(Cl)cc1
-86 | 4 | -18 | 1 | -82 | -37 | 3.9 | 4.8 | 1 | 1 | Nc1scc(CN2CCN(c3cccc(F)c3)CC2)c1C(=O)c1ccc(Cl)cc1
-54 | 0 | 2 | 0 | -74 | -11 | 3.7 | 4.4 | 0 | 1 | Nc1scc(CN2CCN(c3ccc(Cl)cc3Cl)CC2)c1C(=O)c1ccc(Cl)cc1
-39 | 0 | 6.1 | 0 | -70 | -6.2 | 4.2 | 5.2 | 0 | 1.1 | Nc1scc(CN2CCN(c3ccc(F)cc3Cl)CC2)c1C(=O)c1ccc(Cl)cc1

Reference: ChEMBL document CHEMBL1932980, “Structure-activity relationships of 2-amino-3-aroyl-4-[(4-arylpiperazin-1-yl)methyl]thiophenes. Part 2: Probing the influence of diverse substituents at the phenyl of the arylpiperazine moiety on allosteric enhancer activity at the A₁ adenosine receptor” (Bioorg Med Chem, 2012)
